# Experimental data pooled from the literature.
# Each line is one published result; the experiments were not run side by side.
# Target: Acetylcholinesterase (ACHE, Homo sapiens, UniProt P22303)
SMILES,assay,setting,quantity,value
COc1ccc(S(=O)(=O)N2CCCCC2)cc1C,"ligand displacement, radioligand",10 µM,inhibition,< 30%
O=C1CN(C(=O)CCn2ccnc2)CC(O)CN1CCc1ccccc1 (stereo not drawn),"enzyme activity, inhibitor, Ellman",10 µM,inhibition,21.6%
c1ccc(C(NCCNC(c2ccccc2)c2ccccc2)c2ccccc2)cc1,"enzyme activity, inhibitor",10 µM,inhibition,13%
O=C(Nc1cccnn1)N1CCN([C@@H]2CCOc3cc(C(F)(F)F)ccc32)CC1,"enzyme activity, inhibitor",20 µM,inhibition,-3%
COc1ccc2c(c1)[nH]c1c(C)nccc12,"enzyme activity, inhibitor, Ellman",1 µM,inhibition,33.8%
Nc1ncc(-c2nc(N3CCOCC3)nc(N3CCOCC3)n2)c(C(F)F)n1,"enzyme activity, inhibitor",10 µM,remaining activity,98%
C[C@H](C(=O)N[C@H]1COc2ccccc2[C@@H]1S(C)(=O)=O)c1ccc(F)cc1,"enzyme activity, inhibitor",10 µM,inhibition,1%
Clc1ccc2c(C3CCN(CCc4c[nH]c5ccccc45)CC3)c[nH]c2c1,"enzyme activity, inhibitor",10 µM,inhibition,4%
C=CCn1c2cc(OC(=O)CCN3CCN(Cc4ccccc4)CC3)ccc2c2ccnc(C)c21,"enzyme activity, inhibitor, Ellman",1 µM,inhibition,36.4%
CCOP(=O)(OCC)Oc1ccc([N+](=O)[O-])cc1,"enzyme activity, inhibitor",,kinact/KI,1510 M⁻¹ s⁻¹
COCc1c(-c2cc3cc(C)cc(OC)c3s2)c2c(N)ncnn2c1CN1CCNC(=O)C1,"enzyme activity, inhibitor",10 µM,inhibition,-1%
CCN1C(=O)C=CC1=O,"enzyme activity, inhibitor",30 µM,inhibition,~20%
CN(CCN1CCC(OC(=O)Nc2ccccc2-c2ccccc2)CC1)C(=O)c1ccc(CN2CCC(C(N)=O)CC2)cc1,"enzyme activity, inhibitor",1 µM,inhibition,9%
O=C(O)c1ccccc1O,"enzyme activity, inhibitor, Ellman",20 µM,inhibition,1.3%
Cc1ncc(C)n2nc(/C=C/c3nc(N4CCCC4)cc(N4CCOCC4)n3)nc12,"enzyme activity, inhibitor",10 µM,inhibition,4%
